What was measured:
Assay type in all cases: functional
Details in all cases: route intraperitoneal
[1] = tested on: Staphylococcus aureus; test: Antibacterial activity against Staphylococcus aureus SD in rat graft model assessed as biofilm reduction at 30 mg/kg, ip administered as single dose immediately after graft implantation
Outline: (§1)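 Wistar rats (n = 5) with 1-cm2 collagen-sealed Dacron grafts implanted subcutaneously. 2 × 10^7 exponentially growing bacteria inoculated onto the graft. RIP given intraperitoneally daily for 1, 4 or 7 days, starting immediately after implantation or 2 days later. Grafts explanted on day 10. Bacterial load expressed as CFU/ml; detection limit 10 CFU/ml. Untreated challenged controls.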

[2] = tested on: Staphylococcus aureus; test: Antibacterial activity against Staphylococcus aureus SD in rat graft model assessed as biofilm reduction at 20 mg/kg, ip administered as single dose, 2 days after graft implantation; outline: as §1
[3] = tested on: Staphylococcus aureus; test: Antibacterial activity against Staphylococcus aureus SD in rat graft model assessed as biofilm reduction at 30 mg/kg, ip administered as single dose, 2 days after graft implantation; outline: as §1
[4] = tested on: Staphylococcus aureus; test: Antibacterial activity against Staphylococcus aureus SD in rat graft model assessed as biofilm reduction at 10 mg/kg, ip administered as single dose immediately after graft implantation; outline: as §1
[5] = tested on: Staphylococcus aureus; test: Antibacterial activity against methicillin-resistant Staphylococcus aureus ATCC 43300 in rat graft model assessed as biofilm reduction at 10 mg/kg, ip administered as seven dose, 3 days after graft implantation
Outline: (§2)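 Wistar rats (n = 15) with subcutaneous 1-cm2 collagen-sealed Dacron grafts challenged with MRSA. Treatment began 3 days after implantation, once the biofilm was established. RIP 10 mg/kg and/or teicoplanin 3 mg/kg given ip daily for 7 days. Grafts explanted on day 10 and counted as CFU/ml. Untreated controls explanted on days 3 and 10.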

[6] = tested on: Staphylococcus aureus; test: Antibacterial activity against Staphylococcus aureus SD in rat graft model assessed as biofilm reduction at 10 mg/kg, ip administered as single dose, 2 days after graft implantation; outline: as §1
[7] = tested on: Staphylococcus aureus; test: Antibacterial activity against Staphylococcus aureus SD in rat graft model assessed as biofilm reduction at 20 mg/kg, ip administered as four doses, 2 days after graft implantation; outline: as §1
[8] = tested on: Staphylococcus aureus; test: Antibacterial activity against Staphylococcus aureus SD in rat graft model assessed as biofilm reduction at 10 mg/kg, ip administered as seven doses, 2 days after graft implantation; outline: as §1
[9] = tested on: Staphylococcus aureus; test: Antibacterial activity against Staphylococcus aureus SD in rat graft model assessed as biofilm reduction at 20 mg/kg, ip administered as single dose immediately after graft implantation; outline: as §1
[10] = tested on: Staphylococcus aureus; test: Antibacterial activity against methicillin-resistant Staphylococcus aureus ATCC 43300 in rat graft model assessed as biofilm reduction at 3 mg/kg, ip administered as seven dose, 3 days after graft implantation; outline: as §2
[11] = tested on: Staphylococcus aureus; test: Antibacterial activity against Staphylococcus aureus SD in rat graft model assessed as biofilm reduction at 30 mg/kg, ip administered as seven doses, 2 days after graft implantation; outline: as §1
[12] = tested on: Staphylococcus aureus; test: Antibacterial activity against Staphylococcus aureus SD in rat graft model assessed as biofilm reduction at 10 mg/kg, ip administered as four doses, 2 days after graft implantation; outline: as §1
[13] = tested on: Staphylococcus aureus; test: Antibacterial activity against Staphylococcus aureus SD in rat graft model assessed as biofilm reduction at 30 mg/kg, ip administered as four doses, 2 days after graft implantation; outline: as §1
[14] = tested on: Staphylococcus aureus; test: Antibacterial activity against Staphylococcus aureus SD in rat graft model assessed as biofilm reduction at 20 mg/kg, ip administered as seven doses, 2 days after graft implantation; outline: as §1

## H-YSPWTNF-NH2
[1]
  CFU/ml: 2300
[2]
  CFU/ml: 3000000
[3]
  CFU/ml: 760000
[4]
  CFU/ml: 50000
[5]
  CFU/ml: 78000
[6]
  CFU/ml: 8400000
[7]
  CFU/ml: 6300
[8]
  CFU/ml: 6700
[9]
  CFU/ml: 9400
[10]
  CFU/ml: 36000
[11]
  CFU/ml: 290
[12]
  CFU/ml: 53000
[13]
  CFU/ml: 850
[14]
  CFU/ml: 410
